# Source: PubChem BioAssay (Johns Hopkins Ion Channel Center)
# RGS4 block = human RGS4 inhibition. 310,000 compounds, 0.45% hits. P49798. B-score at 10 µM. AID 463165. HEK293 M3R/RGS4 inducible, Fluo-4 calcium flux; active compounds read high; triggered by carbachol at its EC20;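 active means B-score, a plate-corrected calcium signal, over three deviations above library mean, with baseline fluorescence within five deviations of library mean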;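 further: RGS4 expression induced by doxycycline in cells with stable M3 receptor; B-score is computed from the integrated fluorescence ratio over baseline after carbachol; higher B-score means a larger calcium signal and so more RGS4 inhibition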
# Target sequence (P49798 whole entry, looked up): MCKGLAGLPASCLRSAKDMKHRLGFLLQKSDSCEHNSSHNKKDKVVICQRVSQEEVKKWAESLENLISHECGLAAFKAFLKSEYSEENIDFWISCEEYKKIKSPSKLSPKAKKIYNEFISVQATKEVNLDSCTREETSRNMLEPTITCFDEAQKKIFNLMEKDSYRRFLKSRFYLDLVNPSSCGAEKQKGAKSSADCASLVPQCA
# MrgX1 PAM = allosterically activates human MrgX1 receptor signaling. MrgX1-HEK293, Fluo-4 calcium flux, FDSS; active compounds read high. B-score at 10 µM. 310,000 compounds, 0.63% hits. AID 588675;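 active means plate-corrected calcium response at least 3 library SD above typical, normal starting fluorescence, not activating the receptor alone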;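 further: compound read alongside a low EC10 to EC30 dose of BAM8-22 agonist; peak minus trough fluorescence over baseline measured at the second addition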
# Target sequence (Q96LB2 whole entry, looked up): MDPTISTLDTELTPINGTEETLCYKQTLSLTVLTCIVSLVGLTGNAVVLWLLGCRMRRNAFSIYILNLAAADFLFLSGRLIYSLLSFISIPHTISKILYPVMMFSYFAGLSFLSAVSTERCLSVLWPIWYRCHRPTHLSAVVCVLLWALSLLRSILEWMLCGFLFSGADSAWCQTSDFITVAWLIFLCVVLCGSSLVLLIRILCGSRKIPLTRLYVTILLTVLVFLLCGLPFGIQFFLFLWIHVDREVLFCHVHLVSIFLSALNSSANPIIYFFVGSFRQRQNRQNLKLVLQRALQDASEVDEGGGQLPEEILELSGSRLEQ
# MrgX1 ag = human MrgX1 receptor agonism, primary screen | Q96LB2 | MrgX1-HEK293 cells, Fluo-4 calcium fluorescence, agonist mode; active compounds read high | B-score at 10 µM | 310,000 compounds, 0.44% hits | AID 588627;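 active means calcium response B-score plate-corrected fluorescence ratio at least 3 library SD, with starting fluorescence B-score inside 5 SD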
#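 Material: MrgX1-expressing HEK293 cells; input: 15,000 cells per well; doses: test compound given as first of three sequential additions; schedule: overnight plating before 1 h dye loading; technique: Fluo-4 NW calcium-flux fluorescence, kinetic read; evaluation: baseline-normalised fluorescence change ratio, B-scored; control set: plate-wise positive and negative controls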
# MrgX1 antag = human MrgX1 receptor antagonism, primary screen; Q96LB2; MRGX1-HEK293 calcium flux, Fluo-4, BAM8-22 antagonism; active compounds read low; AID 588676; 310,000 compounds, 1.3% hits; B-score at 10 µM;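 active means calcium-response B-score plate-corrected more than 3 library SD below zero, starting fluorescence within 5 deviations, no agonist response on first addition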;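 further: peak minus trough fluorescence over baseline after final BAM8-22 challenge near maximal dose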
# RGS4 pot = potentiators or activators of RGS4 | 310,000 compounds, 0.92% hits | HEK293 M3R/inducible RGS4, carbachol calcium flux Fluo4; active compounds read low | B-score at 10 µM;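 active means B-score of the integrated calcium signal more than 4 SD below the library mean, with starting fluorescence not abnormally high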;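 further: negative B-score means reduced calcium response which marks RGS4 activation or potentiation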
#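 Material: M3R-expressing HEK293 line, RGS4 induced by doxycycline | Schedule: Overnight RGS4 induction, 30 min dye load 37 °C, 20 min compound RT | Measured by: Fluo4 fluorescence kinetic imaging of calcium | Read-out: Integrated calcium ratio converted to B score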
# RGS4 inh valid = RGS4 inhibitor validation. shares compounds with RGS4 block. HEK293 M3R/RGS4, carbachol calcium Fluo-4 fluorescence; carbachol added at its EC20; 0 = buffer wells, 100 = carbachol control. calcium response, % at 10 µM. 1,700 compounds, 65% hits. AID 492999;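 active means duplicate-averaged calcium response above the buffer-only control mean plus 5 SD of those controls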;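 further: integrated fluorescence ratio F max minus min over baseline F0; higher response in RGS4-induced cells means RGS4 inhibition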
# M3R Ca ctr = counter-screen for RGS4 inhibitors: effect in non-induced cells; activity (percent), % at 10 µM; shares compounds with RGS4 block; 1,900 compounds, 20% hits; HEK293 M3R non-induced, carbachol calcium Fluo-4; submaximal (EC20) carbachol stimulus; buffer wells 0%, carbachol control wells 100%; call rule not given here;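 further: RGS4 induction absent so cells express M3R without RGS4; higher means more calcium signal and flags a non-specific hit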
# M3R basal Ca ctr = second counter-screen for RGS4 inhibitors: non-induced cells without carbachol; shares compounds with RGS4 block; HEK293 M3R/RGS4 non-induced, Fluo-4 calcium, no carbachol; normalised: buffer wells 0%, carbachol wells 100%; calcium response (agonist-mode artifact), % at 10 µM; 1,900 compounds, 22% hits;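 active means duplicate-averaged calcium rise in uninduced cells above buffer wells' mean plus 5 SD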
# MrgX1 ag reconf = confirmation of human MrgX1 receptor agonists; shares compounds with MrgX1 ag; MrgX1-HEK293, Fluo-4 calcium fluorescence, FDSS; activation, % at 10 µM; 600 compounds, 78% hits;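 active means calcium signal rise, corrected for plate position, at least 3 library SD high, with starting brightness within 5 such deviations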
# MrgX1 allo conf = reconfirmed allosteric activator of human MrgX1 receptor; activation (ratio percentage), % at 10 µM; shares compounds with MrgX1 PAM; AID 602413; MrgX1-HEK293, Fluo-4 calcium fluorescence, FDSS; 1,200 compounds, 13% hits;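 active means ratio at least 3 SD above the weak peptide control, stable starting fluorescence, no direct agonism earlier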;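 further: compound followed by low BAM8-22 agonist challenge near EC20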
# MrgX1 antag conf = human MrgX1 receptor antagonism, re-confirmation screen; remaining BAM8-22 calcium response % of control (active compounds read low), % at 10 µM; MrgX1-HEK293, BAM8-22 calcium flux, Fluo-4; active compounds read low; shares compounds with MrgX1 antag; 2,300 compounds, 19% hits; AID 602420;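 active means remaining agonist calcium response no higher than 100% minus 3 SD of agonist-only control wells, with starting fluorescence near control levels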;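 further: agonist BAM8-22 given at a near maximal EC90 to ECmax level; peak minus minimum fluorescence divided by baseline after agonist addition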
# HEK293 Ca flux = activity in parental HEK293 cells lacking MrgX1; shares compounds with MrgX1 antag; Fluo-4 calcium fluorescence, FDSS; 4,000 compounds, 2% hits; fluorescence ratio F(max-min)/F0 at 10 µM; AID 624111;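 active means duplicate-averaged calcium fluorescence ratio at least three times the standard deviation of buffer wells, a nonspecific response in parental cells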
# HEK293 Ca counter = activity in parental HEK293 cells without MrgX1. shares compounds with MrgX1 antag. parental HEK293 calcium flux, Fluo-4 fluorescence ratio; active compounds read high. fluorescence ratio F(max-min)/F0 at 10 µM. 4,000 compounds, 0.4% hits;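 active means calcium fluorescence ratio, averaged over duplicates, at least 3 SD of the buffer-well ratio, meaning a nonspecific response in receptor-free cells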;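 further: untransfected parental HEK293 lacking MrgX1 used as counterscreen for MrgX1 allosteric activators; fluorescence change taken during the second addition on a kinetic imager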
# HEK293 Ca cntr2 = MrgX1 activator counter-screen hit in parental HEK293 cells; shares compounds with MrgX1 antag; Fluo-4 calcium fluorescence (FDSS); active compounds read high; fluorescence ratio F(max-min)/F0 at 10 µM; 4,000 compounds, 8.7% hits; AID 624115;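 active means calcium fluorescence ratio at least three times the spread of buffer wells, meaning a non-specific response in parental cells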
# Numbers without * were called inactive; i = inactive; / = not tested or not shown. Shown are actives, neighbours in structure and some others; about 3.5% of the full set was active somewhere.
SMILES,RGS4 block,MrgX1 PAM,MrgX1 ag,MrgX1 antag,RGS4 pot,RGS4 inh valid,M3R Ca ctr,M3R basal Ca ctr,others
COCCN(C(=O)c1ccc(-c2ccc(Cl)cc2)o1)c1c(N)n(Cc2ccccc2)c(=O)[nH]c1=O,i,i,i,i,i,/,/,/,
O=C1C(Cl)=C(NS(=O)(=O)c2ccc([N+](=O)[O-])cc2)C(=O)c2ccccc21,8.5*,21*,i,i,i,42%*,i,i,MrgX1 allo conf=14%*;HEK293 Ca flux=i;HEK293 Ca counter=i;HEK293 Ca cntr2=i
CCOc1cc(Cl)c(S(=O)(=O)NCc2cccnc2)cc1Cl,i,i,i,i,i,/,/,/,
Cc1csc(NC(=O)COCC(=O)O)c1-c1nc2ccccc2s1,6.8*,i,i,i,i,22%*,i,i,
COc1ccc(NC(=O)CN2CCN(c3ccc(F)cc3)CC2)cc1,i,i,i,i,i,/,/,/,
COc1cc2c(cc1OC)-c1cc(Nc3ccc(F)cc3)nc(=O)n1CC2,i,i,i,i,i,i,i,i,
O=C(OCC(=O)N(CCc1ccccc1)Cc1ccccc1)c1ccccc1O,i,i,i,i,i,/,/,/,
O=C1CCc2ccc(NC(=O)C3CC3)cc2N1,i,i,i,i,i,/,/,/,
CCN(CC)c1ccc(Nc2cc3n(c(=O)n2)CCc2cc(OC)c(OC)cc2-3)cc1,i,i,i,-11*,i,/,50%*,i,MrgX1 antag conf=i;HEK293 Ca flux=i;HEK293 Ca counter=i;HEK293 Ca cntr2=i
CCOc1ccc2cc(/C=C/C(=O)c3ccco3)c(Cl)nc2c1,i,i,i,i,i,i,i,40%*,
COc1ccc(CCNC(=O)CCC2COc3ccccc3O2)cc1OC (stereo not drawn),i,i,i,i,i,i,i,i,
COc1ccc(N2CC(O)(c3ccc(F)cc3)[N+]3=C2CCCC3)cc1 (stereo not drawn),i,i,i,i,i,/,/,/,
Fc1ccc(N2CCN(Cc3cn[nH]c3-c3ccccc3)CC2)cc1,i,i,i,i,i,/,i,i,
N#C/C(=C/c1ccc(O)cc1)C(=O)NCc1ccc(Cl)cc1,i,i,i,i,i,i,i,i,
CCOC(=O)[C@@H]1[C@H]2COc3ccccc3[C@@H]2N2C(=O)N(c3ccc(Cl)cc3)C(=O)[C@@]12C,i,i,i,-8.1*,i,i,i,i,MrgX1 antag conf=i;HEK293 Ca flux=i;HEK293 Ca counter=i;HEK293 Ca cntr2=i
O=C(CC1C(=O)NCCN1C(=O)c1ccc(Cl)cc1)Nc1ccc(F)cc1 (stereo not drawn),i,i,i,i,i,i,i,i,
CC(CC(=O)Nc1ccc(S(=O)(=O)Nc2ncccn2)cc1)c1ccccc1 (stereo not drawn),i,i,i,i,i,i,i,i,
O=C(Nc1ccon1)c1csc2c1CCCC2,i,i,i,i,i,/,/,/,
O=c1[nH]c(/C=C/c2ccccc2Cl)c([N+](=O)[O-])c(=O)[nH]1,10*,i,i,i,i,44%*,42%*,i,
Cc1ccc(C(=O)Nn2c(O)c(C=C3N=c4ccccc4=N3)sc2=S)cc1,i,i,i,i,i,/,/,/,
CC(C)(C)c1cc(CCC(=O)NN)cc(C(C)(C)C)c1O,i,i,i,i,i,/,/,/,
O=C1/C(=C/c2cccnc2)CC/C1=C\c1cccnc1,6.9*,i,i,i,i,20%*,i,i,
Cc1ccc(NC(=O)CSC(N)=O)cc1Cl,6.1*,i,i,-5*,i,12%*,i,i,MrgX1 antag conf=85%*;HEK293 Ca flux=i;HEK293 Ca counter=i;HEK293 Ca cntr2=i
O=C1c2ccccc2S(=O)(=O)c2cc(C(=O)N(c3ccccn3)c3ccccn3)ccc21,4.9*,i,41*,i,i,14%*,34%*,135%*,MrgX1 ag reconf=653%*;HEK293 Ca flux=i;HEK293 Ca counter=i;HEK293 Ca cntr2=126*
Nc1nc(Nc2ccccc2)nc(NCc2ccco2)c1[N+](=O)[O-],i,i,i,i,i,i,i,i,
Oc1ccc(N=C/C=C/c2cccc(Br)c2)cc1-c1nc2ccccc2s1,8.6*,i,i,i,i,i,i,i,
Cn1c(SCC(=O)NNC(=O)Cc2ccccc2)nc2ccccc2c1=O,i,i,i,i,i,/,/,/,
C[C@]12C(=O)N(c3ccc(Cl)cc3)C(=O)N1[C@H]1c3ccccc3OC[C@@H]1[C@H]2c1ccccc1,i,i,i,i,i,i,i,i,
COc1cc(CNc2ccc(N3CCCC3)cc2)cc(Cl)c1OC,i,i,i,-6.1*,i,/,33%*,i,MrgX1 antag conf=i;HEK293 Ca flux=i;HEK293 Ca counter=i;HEK293 Ca cntr2=i
CCOc1cc(C(=O)Nc2ccc(NC(C)=O)cc2)ccc1OCC(=O)N1CCCCC1,i,i,i,i,i,/,/,/,
